Measurements from ChEMBL document CHEMBL3400039, “Design, synthesis and in vitro cell-based evaluation of the anti-cancer activities of hispolon analogs” (Bioorg Med Chem, 2015).
Activity calls are given as the source filed them. No cut-off for these calls is given here.

Assays:
[1] = tested on: HEK293; test: Resistance index, ratio of IC50 for HEK293 cells expressing ABCB1 to IC50 for HEK293 cells expressing pcDNA3.1; set-up: species or system Homo sapiens
Summary of the method: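 Fold resistance is the IC50 in P-glycoprotein-overexpressing HEK293/ABCB1 cells divided by the IC50 in empty-vector HEK293/pcDNA3.1 cells. IC50s from the 72 h MTT assay; paclitaxel was the positive-control ABCB1 substrate.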

[2] = tested on: HEK293; test: Cytotoxicity against HEK293 cells expressing ABCB1 after 72 hrs by MTT assay; format: functional, cell-based; conditions: Homo sapiens, HEK293, 72 h
Summary of the method: (§1)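 Cells kept as adherent monolayers in DMEM with 10% FBS, 37°C, 5% CO2. Trypsin-harvested, seeded at 5 × 10^3 cells/well, then exposed to compound at 0.1 to 100 µM for 72 h. MTT (4 mg/ml) added for 4 h, formazan dissolved in DMSO, absorbance read at 570 nm. At least three experiments, each in triplicate; mean±SD.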

[3] = tested on: HEK293; test: Cytotoxicity against HEK293 cells expressing pcDNA3.1 after 72 hrs by MTT assay; format: cell-based; conditions: Homo sapiens, HEK293, 72 h; summary of the method: as §1
[4] = tested on: S1; test: Cytotoxicity against human S1 cells at 100 uM after 72 hrs by MTT assay; format: functional, cell-based; summary of the method: as §1
[5] = tested on: HCT-116; test: Cytotoxicity against human HCT116 cells at 100 uM after 72 hrs by MTT assay; format: functional, cell-based; summary of the method: as §1
[6] = tested on: DU-145; test: Cytotoxicity against human DU145 cells at 100 uM after 72 hrs by MTT assay; format: functional, cell-based; summary of the method: as §1
[7] = tested on: MCF7; test: Cytotoxicity against human MCF7 cells at 100 uM after 72 hrs by MTT assay; format: functional, cell-based; summary of the method: as §1
[8] = Cytotoxicity against mouse NIH/3T3 cells at 100 uM after 72 hrs by MTT assay; format: cell-based; conditions: nih3t3, 72 h; summary of the method: as §1
[9] = tested on: MDCK; test: Cytotoxicity against MDCK cells at 100 uM after 72 hrs by MTT assay; format: cell-based, Canis lupus familiaris; conditions: dog; summary of the method: as §1
[10] = tested on: MDA-MB-231; test: Cytotoxicity against human MDA-MB-231 cells at 100 uM after 72 hrs by MTT assay; format: functional, cell-based; summary of the method: as §1
[11] = tested on: HEK293; test: Cytotoxicity against HEK293 cells expressing pcDNA3.1 at 100 uM after 72 hrs by MTT assay; format: cell-based; conditions: human, hek293, 72 h; summary of the method: as §1
[12] = tested on: PC-3; test: Cytotoxicity against human PC3 cells at 100 uM after 72 hrs by MTT assay; format: functional, cell-based; summary of the method: as §1
[13] = tested on: MDA-MB-231; test: Cytotoxicity against human MDA-MB-231 cells after 72 hrs by MTT assay; format: functional, cell-based; conditions: MDA-MB-231, 72 h; summary of the method: as §1
[14] = Cytotoxicity against human S1 cells after 72 hrs by MTT assay; format: functional, cell-based; conditions: S1, 72 h; summary of the method: as §1
[15] = tested on: DU-145; test: Cytotoxicity against human DU145 cells after 72 hrs by MTT assay; format: functional, cell-based; conditions: DU-145, 72 h; summary of the method: as §1
[16] = Cytotoxicity against human PC3 cells after 72 hrs by MTT assay; format: functional, cell-based; conditions: PC-3, 72 h; summary of the method: as §1
[17] = Cytotoxicity against human HCT116 cells after 72 hrs by MTT assay; format: functional, cell-based; conditions: HCT-116, 72 h; summary of the method: as §1
[18] = Cytotoxicity against mouse NIH/3T3 cells after 72 hrs by MTT assay; format: cell-based; conditions: NIH3T3, 72 h; summary of the method: as §1
[19] = tested on: MDCK; test: Cytotoxicity against MDCK cells after 72 hrs by MTT assay; format: cell-based; conditions: Canis lupus familiaris; summary of the method: as §1

SMILES	Ratio IC50 [1]	IC50 [2]	IC50 [3]	Activity [4]	Activity [5]	Activity [6]	Activity [7]	Activity [8]	Activity [9]	Activity [10]	Activity [11]	Activity [12]	IC50 [13]	IC50 [14]	IC50 [15]	IC50 [16]	IC50 [17]	IC50 [18]	IC50 [19]
CC(=O)O[C@H]1C(=O)[C@@]2(C)[C@H]([C@H](OC(=O)c3ccccc3)[C@]3(O)C[C@H](OC(=O)[C@H](O)[C@@H](NC(=O)c4ccccc4)c4ccccc4)C(C)=C1C3(C)C)[C@]1(OC(C)=O)CO[C@@H]1C[C@@H]2O [PACLITAXEL]	9	0.36 µM	0.04 µM	–	–	–	–	–	–	–	–	–	–	–	–	–	–	–	–
COc1ccc(CCc2cc(C)n[nH]2)cc1OC	–	–	–	inactive	inactive	inactive	inactive	Non-toxic	Non-toxic	inactive	Non-toxic	inactive	–	–	–	–	–	–	–
COc1ccc(/C=C/c2cc(C)n[nH]2)cc1OC	1.4	33.2 µM	–	–	–	–	–	–	–	–	–	–	38.8 µM	22.4 µM	18.5 µM	12.6 µM	51.3 µM	68.4 µM	54.1 µM
Cc1cc(/C=C/c2ccc(O)c(O)c2)[nH]n1	1.3	39.4 µM	29.7 µM	–	–	–	–	–	–	–	–	–	–	55.3 µM	33.1 µM	23.2 µM	–	88.4 µM	> 100 µM
COc1ccc(CCc2cc(C)no2)cc1	–	–	–	inactive	inactive	inactive	inactive	Non-toxic	Non-toxic	inactive	Non-toxic	inactive	–	–	–	–	–	–	–
COc1cc(/C=C/c2cc(C)[nH]n2)ccc1O	0.9	45.2 µM	47.7 µM	–	–	–	–	–	–	–	–	–	67 µM	29.4 µM	32.2 µM	16.5 µM	78.8 µM	66.3 µM	35.4 µM
COc1ccc(CCC(=O)CC(C)=O)cc1OC	–	–	–	inactive	inactive	inactive	inactive	Non-toxic	Non-toxic	inactive	Non-toxic	inactive	–	–	–	–	–	–	–
COc1cc(CCc2cc(C)no2)ccc1O	–	–	–	inactive	inactive	inactive	inactive	Non-toxic	Non-toxic	inactive	Non-toxic	inactive	–	–	–	–	–	–	–
Cc1cc(CCc2ccc(O)cc2)on1	–	–	–	inactive	inactive	inactive	inactive	Non-toxic	Non-toxic	inactive	Non-toxic	inactive	–	–	–	–	–	–	–
CC(=O)CC(=O)/C=C/c1ccc(O)cc1	1.1	11.6 µM	–	–	–	–	–	–	–	–	–	–	6.8 µM	10.6 µM	8.8 µM	20.2 µM	36.5 µM	18.9 µM	30.6 µM
CC(=O)CC(=O)CCc1ccc(O)cc1	–	–	–	inactive	inactive	inactive	inactive	Non-toxic	Non-toxic	inactive	Non-toxic	inactive	–	–	–	–	–	–	–
COc1cc(CCc2cc(C)n[nH]2)ccc1O	–	–	–	inactive	inactive	inactive	inactive	Non-toxic	Non-toxic	inactive	Non-toxic	inactive	–	–	–	–	–	–	–
COc1ccc(CCc2cc(C)no2)cc1OC	–	–	–	inactive	inactive	inactive	inactive	Non-toxic	Non-toxic	inactive	Non-toxic	inactive	–	–	–	–	–	–	–
COc1ccc(/C=C/C(=O)CC(C)=O)cc1	0.9	16.3 µM	18.7 µM	–	–	–	–	–	–	–	–	–	25 µM	44.6 µM	9.1 µM	15.8 µM	11.9 µM	48.2 µM	41.6 µM
COc1ccc(CCc2cc(C)n[nH]2)cc1	–	–	–	inactive	inactive	inactive	inactive	Non-toxic	Non-toxic	inactive	Non-toxic	inactive	–	–	–	–	–	–	–
COc1ccc(CCC(=O)CC(C)=O)cc1	–	–	–	inactive	inactive	inactive	inactive	Non-toxic	Non-toxic	inactive	Non-toxic	inactive	–	–	–	–	–	–	–
Cc1cc(/C=C/c2ccc(O)cc2)[nH]n1	0.9	68.9 µM	77.4 µM	–	–	–	–	–	–	–	–	–	23.2 µM	32.9 µM	–	48.1 µM	38.8 µM	59.2 µM	80 µM
Cc1cc(/C=C/c2ccc(O)cc2)on1	1	–	–	–	–	–	–	–	–	–	–	–	55.5 µM	44.2 µM	67.2 µM	50.2 µM	67.9 µM	88.5 µM	58.3 µM
Cc1cc(CCc2ccc(O)cc2)[nH]n1	–	–	–	inactive	inactive	inactive	inactive	Non-toxic	Non-toxic	inactive	Non-toxic	inactive	–	–	–	–	–	–	–
COc1cc(/C=C/c2cc(C)no2)ccc1O	1.1	41.3 µM	36.2 µM	–	–	–	–	–	–	–	–	–	34.6 µM	50.5 µM	28.9 µM	20.9 µM	33.4 µM	> 100 µM	29.8 µM
